From ChEMBL document CHEMBL5058577, “EUbOPEN Chemogenomics Library 2 (Multiplex)” (2022)

System: HEK-293T
Test: Multiplex assay against HEK293T
Assay type: toxicity, cell-based
Details: human
Outline: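 With compound added, live cells were imaged on a CQ1 microscope at 37°C and 5% CO2; staining with Hoechst33342, BioTracker Green Microtubule Cytoskeleton Dye, MitoTracker Red and Annexin V Alexa Fluor 680 had been done at seeding. The CellPathfinder machine-learning gating scheme split cells into Hoechst high-intensity objects or normal cells, normal cells into healthy, pyknosed or fragmented nuclei, and pyknosed cells into mitotic or apoptotic. The tubulin, mitochondrial-mass and membrane-permeability phenotypes are per cents of healthy-nucleus cells.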

[1] = 12 h, 1 µM, compound concentration 1 uM, replicate 1
[2] = 12 h, 1 µM, compound concentration 1 uM, replicate 2
[3] = 12 h, 10 µM, compound concentration 10 uM, replicate 1
[4] = 12 h, 10 µM, compound concentration 10 uM, replicate 2
[5] = 24 h, 1 µM, compound concentration 1 uM, replicate 1
[6] = 24 h, 1 µM, compound concentration 1 uM, replicate 2
[7] = 24 h, 10 µM, compound concentration 10 uM, replicate 1
[8] = 24 h, 10 µM, compound concentration 10 uM, replicate 2
[9] = 48 h, 1 µM, compound concentration 1 uM, replicate 1
[10] = 48 h, 1 µM, compound concentration 1 uM, replicate 2
[11] = 48 h, 10 µM, compound concentration 10 uM, replicate 1
[12] = 48 h, 10 µM, compound concentration 10 uM, replicate 2

COc1cc(C(=O)N(CCCc2ccccc2)Cc2ccc(CC(=O)O)cc2)cc(OC)c1C
Population Apoptotic (%) [1]: 45%
Population Fragmented Nuclei (%) [1]: 7%
Population Healthy Nuclei (%) [1]: 82%
Population Hoechst High Intensity Objects (%) [1]: 5%
Population Membrane Permeable-Phenotype (%) [1]: 0%
Population Mitochondria Different-Phenotype (%) [1]: 47%
Population Mitotic Cells (%) [1]: 55%
Population Normal (%) [1]: 94%
Population Pyknosed Nuclei (%) [1]: 10%
Population Tubulin-Different-Phenotype (%) [1]: 31%
Total Cell Count [1]: 395
Population Apoptotic (%) [2]: 44%
Population Fragmented Nuclei (%) [2]: 6%
Population Healthy Nuclei (%) [2]: 84%
Population Hoechst High Intensity Objects (%) [2]: 4%
Population Mitochondria Different-Phenotype (%) [2]: 50%
Population Normal (%) [2]: 95%
Population Pyknosed Nuclei (%) [2]: 9%
Population Tubulin-Different-Phenotype (%) [2]: 19%
Total Cell Count [2]: 410
Population Apoptotic (%) [3]: 30%
Population Fragmented Nuclei (%) [3]: 6%
Population Healthy Nuclei (%) [3]: 77%
Population Hoechst High Intensity Objects (%) [3]: 8%
Population Membrane Permeable-Phenotype (%) [3]: 1%
Population Mitochondria Different-Phenotype (%) [3]: 46%
Population Mitotic Cells (%) [3]: 70%
Population Normal (%) [3]: 91%
Population Pyknosed Nuclei (%) [3]: 15%
Population Tubulin-Different-Phenotype (%) [3]: 52%
Total Cell Count [3]: 431
Population Apoptotic (%) [4]: 47%
Population Fragmented Nuclei (%) [4]: 4%
Population Healthy Nuclei (%) [4]: 82%
Population Hoechst High Intensity Objects (%) [4]: 6%
Population Membrane Permeable-Phenotype (%) [4]: 0%
Population Mitochondria Different-Phenotype (%) [4]: 67%
Population Mitotic Cells (%) [4]: 52%
Population Normal (%) [4]: 93%
Population Pyknosed Nuclei (%) [4]: 13%
Population Tubulin-Different-Phenotype (%) [4]: 44%
Total Cell Count [4]: 438
Population Apoptotic (%) [5]: 32%
Population Fragmented Nuclei (%) [5]: 7%
Population Healthy Nuclei (%) [5]: 78%
Population Hoechst High Intensity Objects (%) [5]: 5%
Population Membrane Permeable-Phenotype (%) [5]: 0%
Population Mitochondria Different-Phenotype (%) [5]: 27%
Population Mitotic Cells (%) [5]: 67%
Population Normal (%) [5]: 94%
Population Pyknosed Nuclei (%) [5]: 14%
Population Tubulin-Different-Phenotype (%) [5]: 15%
Total Cell Count [5]: 483
Population Apoptotic (%) [6]: 48%
Population Healthy Nuclei (%) [6]: 82%
Population Hoechst High Intensity Objects (%) [6]: 3%
Population Mitochondria Different-Phenotype (%) [6]: 26%
Population Mitotic Cells (%) [6]: 51%
Population Normal (%) [6]: 96%
Population Pyknosed Nuclei (%) [6]: 9%
Population Tubulin-Different-Phenotype (%) [6]: 10%
Total Cell Count [6]: 507
Population Apoptotic (%) [7]: 34%
Population Fragmented Nuclei (%) [7]: 7%
Population Healthy Nuclei (%) [7]: 80%
Population Hoechst High Intensity Objects (%) [7]: 7%
Population Membrane Permeable-Phenotype (%) [7]: 0%
Population Mitochondria Different-Phenotype (%) [7]: 39%
Population Mitotic Cells (%) [7]: 65%
Population Normal (%) [7]: 92%
Population Pyknosed Nuclei (%) [7]: 12%
Population Tubulin-Different-Phenotype (%) [7]: 43%
Total Cell Count [7]: 549
Population Apoptotic (%) [8]: 42%
Population Healthy Nuclei (%) [8]: 79%
Population Hoechst High Intensity Objects (%) [8]: 6%
Population Mitochondria Different-Phenotype (%) [8]: 50%
Population Mitotic Cells (%) [8]: 57%
Population Normal (%) [8]: 93%
Population Tubulin-Different-Phenotype (%) [8]: 38%
Total Cell Count [8]: 526
Population Apoptotic (%) [9]: 30%
Population Fragmented Nuclei (%) [9]: 12%
Population Healthy Nuclei (%) [9]: 77%
Population Hoechst High Intensity Objects (%) [9]: 1%
Population Membrane Permeable-Phenotype (%) [9]: 1%
Population Mitochondria Different-Phenotype (%) [9]: 16%
Population Mitotic Cells (%) [9]: 69%
Population Normal (%) [9]: 98%
Population Pyknosed Nuclei (%) [9]: 9%
Population Tubulin-Different-Phenotype (%) [9]: 11%
Total Cell Count [9]: 812
Population Apoptotic (%) [10]: 26%
Population Fragmented Nuclei (%) [10]: 9%
Population Healthy Nuclei (%) [10]: 83%
Population Hoechst High Intensity Objects (%) [10]: 3%
Population Mitochondria Different-Phenotype (%) [10]: 17%
Population Mitotic Cells (%) [10]: 73%
Population Normal (%) [10]: 96%
Population Pyknosed Nuclei (%) [10]: 7%
Population Tubulin-Different-Phenotype (%) [10]: 9%
Total Cell Count [10]: 753
Population Apoptotic (%) [11]: 32%
Population Fragmented Nuclei (%) [11]: 12%
Population Healthy Nuclei (%) [11]: 76%
Population Hoechst High Intensity Objects (%) [11]: 4%
Population Membrane Permeable-Phenotype (%) [11]: 1%
Population Mitochondria Different-Phenotype (%) [11]: 29%
Population Mitotic Cells (%) [11]: 67%
Population Normal (%) [11]: 95%
Population Pyknosed Nuclei (%) [11]: 11%
Population Tubulin-Different-Phenotype (%) [11]: 29%
Total Cell Count [11]: 729
Population Apoptotic (%) [12]: 33%
Population Fragmented Nuclei (%) [12]: 15%
Population Healthy Nuclei (%) [12]: 75%
Population Hoechst High Intensity Objects (%) [12]: 8%
Population Mitochondria Different-Phenotype (%) [12]: 37%
Population Mitotic Cells (%) [12]: 66%
Population Normal (%) [12]: 91%
Population Pyknosed Nuclei (%) [12]: 9%
Population Tubulin-Different-Phenotype (%) [12]: 34%
Total Cell Count [12]: 632

COc1ccc2c(c1)C(C(=O)N(Cc1ccc(N(C)C)cc1)c1ccc(C(C)C)cc1)CCC2.Cl (stereo not given)
Population Apoptotic (%) [1]: 30%
Population Fragmented Nuclei (%) [1]: 6%
Population Healthy Nuclei (%) [1]: 80%
Population Hoechst High Intensity Objects (%) [1]: 7%
Population Membrane Permeable-Phenotype (%) [1]: 0%
Population Mitochondria Different-Phenotype (%) [1]: 39%
Population Mitotic Cells (%) [1]: 70%
Population Normal (%) [1]: 92%
Population Pyknosed Nuclei (%) [1]: 13%
Population Tubulin-Different-Phenotype (%) [1]: 27%
Total Cell Count [1]: 413
Population Apoptotic (%) [2]: 43%
Population Fragmented Nuclei (%) [2]: 5%
Population Healthy Nuclei (%) [2]: 79%
Population Hoechst High Intensity Objects (%) [2]: 4%
Population Mitochondria Different-Phenotype (%) [2]: 61%
Population Mitotic Cells (%) [2]: 56%
Population Normal (%) [2]: 95%
Population Pyknosed Nuclei (%) [2]: 14%
Population Tubulin-Different-Phenotype (%) [2]: 23%
Total Cell Count [2]: 330
Population Apoptotic (%) [3]: 60%
Population Fragmented Nuclei (%) [3]: 9%
Population Healthy Nuclei (%) [3]: 78%
Population Hoechst High Intensity Objects (%) [3]: 10%
Population Membrane Permeable-Phenotype (%) [3]: 0%
Population Mitochondria Different-Phenotype (%) [3]: 60%
Population Mitotic Cells (%) [3]: 39%
Population Normal (%) [3]: 89%
Population Pyknosed Nuclei (%) [3]: 11%
Population Tubulin-Different-Phenotype (%) [3]: 64%
Total Cell Count [3]: 383
Population Apoptotic (%) [4]: 63%
Population Fragmented Nuclei (%) [4]: 4%
Population Healthy Nuclei (%) [4]: 77%
Population Hoechst High Intensity Objects (%) [4]: 6%
Population Mitochondria Different-Phenotype (%) [4]: 75%
Population Mitotic Cells (%) [4]: 36%
Population Normal (%) [4]: 93%
Population Pyknosed Nuclei (%) [4]: 17%
Population Tubulin-Different-Phenotype (%) [4]: 57%
Total Cell Count [4]: 361
Population Apoptotic (%) [5]: 31%
Population Fragmented Nuclei (%) [5]: 9%
Population Healthy Nuclei (%) [5]: 81%
Population Hoechst High Intensity Objects (%) [5]: 3%
Population Membrane Permeable-Phenotype (%) [5]: 0%
Population Mitochondria Different-Phenotype (%) [5]: 20%
Population Mitotic Cells (%) [5]: 68%
Population Normal (%) [5]: 96%
Population Pyknosed Nuclei (%) [5]: 8%
Population Tubulin-Different-Phenotype (%) [5]: 13%
Total Cell Count [5]: 567
Population Apoptotic (%) [6]: 60%
Population Fragmented Nuclei (%) [6]: 7%
Population Healthy Nuclei (%) [6]: 79%
Population Hoechst High Intensity Objects (%) [6]: 6%
Population Mitochondria Different-Phenotype (%) [6]: 33%
Population Mitotic Cells (%) [6]: 40%
Population Normal (%) [6]: 93%
Population Pyknosed Nuclei (%) [6]: 13%
Population Tubulin-Different-Phenotype (%) [6]: 11%
Total Cell Count [6]: 399
Population Apoptotic (%) [7]: 35%
Population Fragmented Nuclei (%) [7]: 9%
Population Healthy Nuclei (%) [7]: 73%
Population Hoechst High Intensity Objects (%) [7]: 10%
Population Membrane Permeable-Phenotype (%) [7]: 1%
Population Mitochondria Different-Phenotype (%) [7]: 51%
Population Mitotic Cells (%) [7]: 64%
Population Normal (%) [7]: 89%
Population Pyknosed Nuclei (%) [7]: 17%
Population Tubulin-Different-Phenotype (%) [7]: 70%
Total Cell Count [7]: 409
Population Apoptotic (%) [8]: 45%
Population Fragmented Nuclei (%) [8]: 7%
Population Healthy Nuclei (%) [8]: 76%
Population Hoechst High Intensity Objects (%) [8]: 6%
Population Membrane Permeable-Phenotype (%) [8]: 0%
Population Mitochondria Different-Phenotype (%) [8]: 60%
Population Mitotic Cells (%) [8]: 55%
Population Normal (%) [8]: 93%
Population Pyknosed Nuclei (%) [8]: 16%
Population Tubulin-Different-Phenotype (%) [8]: 60%
Total Cell Count [8]: 389
Population Apoptotic (%) [9]: 20%
Population Fragmented Nuclei (%) [9]: 12%
Population Healthy Nuclei (%) [9]: 80%
Population Hoechst High Intensity Objects (%) [9]: 1%
Population Membrane Permeable-Phenotype (%) [9]: 1%
Population Mitochondria Different-Phenotype (%) [9]: 10%
Population Mitotic Cells (%) [9]: 79%
Population Normal (%) [9]: 98%
Population Pyknosed Nuclei (%) [9]: 6%
Population Tubulin-Different-Phenotype (%) [9]: 10%
Total Cell Count [9]: 968
Population Apoptotic (%) [10]: 46%
Population Healthy Nuclei (%) [10]: 81%
Population Hoechst High Intensity Objects (%) [10]: 4%
Population Membrane Permeable-Phenotype (%) [10]: 0%
Population Mitochondria Different-Phenotype (%) [10]: 17%
Population Mitotic Cells (%) [10]: 53%
Population Normal (%) [10]: 95%
Population Tubulin-Different-Phenotype (%) [10]: 15%
Total Cell Count [10]: 631
Population Apoptotic (%) [11]: 59%
Population Fragmented Nuclei (%) [11]: 15%
Population Healthy Nuclei (%) [11]: 75%
Population Hoechst High Intensity Objects (%) [11]: 9%
Population Membrane Permeable-Phenotype (%) [11]: 6%
Population Mitochondria Different-Phenotype (%) [11]: 25%
Population Mitotic Cells (%) [11]: 40%
Population Normal (%) [11]: 90%
Population Pyknosed Nuclei (%) [11]: 9%
Population Tubulin-Different-Phenotype (%) [11]: 53%
Total Cell Count [11]: 558
Population Apoptotic (%) [12]: 36%
Population Fragmented Nuclei (%) [12]: 11%
Population Healthy Nuclei (%) [12]: 79%
Population Hoechst High Intensity Objects (%) [12]: 3%
Population Membrane Permeable-Phenotype (%) [12]: 2%
Population Mitochondria Different-Phenotype (%) [12]: 24%
Population Mitotic Cells (%) [12]: 63%
Population Normal (%) [12]: 96%
Population Pyknosed Nuclei (%) [12]: 8%
Population Tubulin-Different-Phenotype (%) [12]: 50%
Total Cell Count [12]: 482
